Only some compounds are listed: those with a hit (about 3.8% of all), similar ones and a draw of the others.
hERG rescue – shields human hERG channel from block by proarrhythmic agents; CHO-hERG, FluxOR thallium flux, dofetilide IC70 present; activation (rescue from dofetilide block), less the hit threshold, % at 10 µM; actives 0.51% (n = 310,000); AID 1511;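 active = activation above the mean of controls blocked by dofetilide plus 5 SD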;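 also: thallium influx through hERG after potassium depolarization seen as dye fluorescence rise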
KCNQ1 inh – blocks the human KCNQ1 potassium channel. P51787. CHO-K1 KCNQ1, FluxOR thallium flux fluorescence; active compounds read high. B-score at 10 µM. actives 1.3% (n = 310,000). AID 2642;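 active = compounds whose thallium flux B-score, printed positive for inhibition, exceeds three library SD while starting fluorescence stays within three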;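 also: channel opened by potassium depolarization with thallium stimulus after 20 min compound exposure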
Target sequence (P51787 whole entry, looked up): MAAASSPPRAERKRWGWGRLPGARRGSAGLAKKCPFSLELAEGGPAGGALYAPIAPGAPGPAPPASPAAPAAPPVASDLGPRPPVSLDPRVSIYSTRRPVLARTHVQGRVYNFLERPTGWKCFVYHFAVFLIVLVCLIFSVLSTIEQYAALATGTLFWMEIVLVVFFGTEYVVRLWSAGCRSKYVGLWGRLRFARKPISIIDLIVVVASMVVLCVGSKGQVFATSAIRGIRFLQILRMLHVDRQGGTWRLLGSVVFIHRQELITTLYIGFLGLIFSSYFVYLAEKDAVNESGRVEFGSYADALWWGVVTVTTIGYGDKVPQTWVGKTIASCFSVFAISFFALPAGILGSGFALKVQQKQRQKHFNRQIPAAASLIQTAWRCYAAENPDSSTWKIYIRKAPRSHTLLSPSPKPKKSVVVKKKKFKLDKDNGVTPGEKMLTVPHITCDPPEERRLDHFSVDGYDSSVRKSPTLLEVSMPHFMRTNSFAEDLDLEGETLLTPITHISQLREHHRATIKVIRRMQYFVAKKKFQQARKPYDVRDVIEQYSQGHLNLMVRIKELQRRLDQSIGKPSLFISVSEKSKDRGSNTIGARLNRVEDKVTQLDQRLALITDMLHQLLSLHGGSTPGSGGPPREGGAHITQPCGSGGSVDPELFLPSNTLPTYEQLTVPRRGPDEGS
KCNK9 inh – human KCNK9 channel inhibition. HEK293 KCNK9, FluxOR thallium flux fluorescence; active compounds read low. B-score at 10 µM. actives 1.2% (n = 310,000). AID 488922;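 active = ratio B-score over 3 SD below the library mean, with starting fluorescence within 5 SD of its mean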;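 also: negative B-score means less thallium flux so channel inhibition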
KCNK3 block – human KCNK3 channel inhibition, primary screen; AID 602410; CHO-KCNK3 thallium flux, FluxOR fluorescence; active compounds read low; O14649; actives 0.84% (n = 340,000); B-score at 10 µM;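 active = B-score under library mean minus 4 SD, starting fluorescence ratio at most library mean plus 5 SD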;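 also: more negative B-score means stronger inhibition of thallium flux through KCNK3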
KCNQ1 act – human KCNQ1 channel potentiation or activation; B-score at 10 µM; actives 0.35% (n = 310,000); AID 2648; CHO-K1 KCNQ1, thallium flux FluxOR fluorescence; active compounds read high;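 active = fluorescence ratio B-score, a plate-corrected score, at least three library SD, with initial intensity B-score within 5 SD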
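System: Stable KCNQ1 CHO-K1 line | Incubation: 90 min dye loading and 20 min compound exposure, both at room temperature | Measure: Ratio B score | Medium: Assay buffer for compound exposure, DMSO matched across wells | Compound dosing: Single-concentration screen | Probe or stimulus: K+/Tl+ depolarizing stimulus | Measured by: Kinetic FluxOR fluorescence, 10 s baseline plus 110 s post-stimulus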
Kir21 inh – blocks the mouse Kir2.1 inward-rectifier potassium channel; P35561; HEK293-Kir2.1, FluxOR thallium flux fluorescence; active compounds read low; B-score at 10 µM; actives 0.85% (n = 310,000); AID 1672;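 active = fluorescence ratio B-score at or below minus 3 SD of library scores, with starting-brightness B-score within 2 SD, cut at about -4.2 in these data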;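 also: channel flux triggered by added potassium and thallium sulfate stimulus; B-score of peak minus minimum fluorescence over baseline after thallium stimulus; more negative B-score means stronger Kir2.1 block with less thallium influx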
Numbers stand for hits; . = inactive; / = no result given.

SMILES	hERG rescue	KCNQ1 inh	KCNK9 inh	KCNK3 block	KCNQ1 act	Kir21 inh
C(=C\c1ccccc1)/CSc1nnc(-c2ccccn2)n1Cc1ccco1	.	.	.	.	.	-7.92
OC(c1cc(-c2ccc(Cl)cc2)nc2ccccc12)C1CCCCN1 (stereo not drawn)	.	.	.	.	.	-5.44
CC(OC(=O)Cc1c[nH]c2ccccc12)C(=O)Nc1ccccc1F (stereo not drawn)	.	.	.	.	.	-5.7
CCOc1ccc(NC(=S)NS(=O)(=O)c2cc(Br)ccc2OCC)cc1	7.1	.	.	.	.	.
Cn1c2ccccc2c(=O)c2ccc(NCCc3cccs3)cc21	/	/	/	-9.11	/	/
CN1CC(=O)N(CC(=O)Nc2ccc(Cl)c(C(F)(F)F)c2)C1=O	4.6	.	.	.	.	.
c1ccc(-c2nc(N3CCNCC3)nc3ccccc23)cc1	.	.	.	.	.	-7.2
O=C(CN1CCN(S(=O)(=O)N2CCOCC2)CC1)Nc1ccc(Cl)c(Cl)c1	.	.	.	.	.	.
COc1ccc(-n2c(C)cc(C(=O)CN3C(=O)c4ccccc4C3=O)c2C)cc1	.	.	.	.	.	.
Nc1[nH]nc2nc(N3CCOCC3)nc(-c3ccccc3)c12	.	.	.	.	.	.
Cc1ccc(-n2ncc3c(SCc4ccccc4)ncnc32)cc1	8.6	.	.	.	.	.
COc1ccccc1N1CCN(C/C=C/c2ccc(N(C)C)cc2)CC1	.	.	.	/	.	.
S=C(Nc1ccc(Br)cc1)N1CCn2cccc2C1c1cccnc1 (stereo not drawn)	.	.	.	.	22	.
Cc1cccc(NC(=O)CSc2ncnc3sc(C)c(C)c23)n1	.	.	.	.	.	.
CCCn1nnnc1SCC(=O)Nc1nnc(CC)s1	17	.	.	.	.	.
COc1ccc(C(=O)C(/C=N/O)=N/Nc2ccc(F)cc2)cc1	.	10	.	.	.	.
Cc1ccc2c(c1)c(-c1ccccc1)nc1nnnn12	6.0	.	.	.	.	.
CC(=O)N1Cc2ccccc2C(C)CC12CCCC2 (stereo not drawn)	.	.	.	.	.	-5.1
COc1ccc(-n2c(C)cc(C(=O)CCl)c2C)cc1	.	.	.	.	8	.
CCN1C(=NCCc2cccs2)N[C@@H](c2cccs2)C(C(=O)OC)=C1C	.	.	.	.	.	-6.03
Cc1ccc2nc(N3C(=O)C(O)=C(C(=O)c4ccc(C)o4)C3c3cccc(O)c3)sc2c1 (stereo not drawn)	.	.	.	.	.	.
Cc1ccc(S(=O)(=O)N2CCC(C(N)=O)CC2)c(C)c1C	.	.	.	.	.	.
O=S(=O)(Cc1ccccc1)Nc1ccc(S(=O)(=O)NCC2CCCO2)cc1 (stereo not drawn)	.	.	.	.	.	.
CNC(=O)c1sccc1SCc1ccc(Cl)cc1Cl	.	.	.	.	.	-5.2
CC(=O)C1=C(C)NC(SCc2ccc(C#N)cc2)=C(C#N)C1c1ccco1 (stereo not drawn)	/	/	/	.	/	/
SMILES	hERG rescue	KCNQ1 inh	KCNK9 inh	KCNK3 block	KCNQ1 act	Kir21 inh
CCN(CC(=O)Nc1c(F)cccc1F)C(=O)C(C)SCc1nc2sc(C)c(C)c2c(=O)[nH]1 (stereo not drawn)	.	.	.	.	.	.
COC(=O)c1cccc(-c2ccc(/C=N/N3C(=O)C4C5C=CC(C6CC56)C4C3=O)o2)c1 (stereo not drawn)	.	7	.	.	.	.
Nc1ccc2c(c1)-c1ccc(F)cc1C2=O	/	/	/	.	/	/
Cc1ccc(Nc2nc(C(=O)N3CCC(C(=O)NC(C)C)CC3)cs2)cc1	.	.	.	.	.	.
Cc1ncc(N=Nc2ccc(F)cc2)c(-c2ccc(Cl)cc2)n1	.	.	.	.	.	.
c1ccc2c(c1)ncn2-c1ncnc2sc3c(c12)CCCC3	.	.	.	.	.	.
CN(C)C(=O)c1cc(F)ccc1Sc1cc(Cl)ccc1Cl	.	.	.	.	.	-5.8
C[C@H](CCCC/C=C/C(=O)O)O[C@@H]1O[C@@H](C)[C@H](O)C[C@H]1O	/	/	/	.	/	/
CC(C)(C)c1ccc(S(=O)(=O)N2CCCCC2C(=O)NCc2ccccn2)cc1 (stereo not drawn)	.	.	.	.	.	.
Cc1ccc(S(=O)(=O)N2CCC(=O)N(CCOCc3cccc(F)c3)CC2)cc1	.	.	.	.	.	.
C=CC[C@H]1CC(C)=C[C@H](CC=C)N1C(=O)c1cc(COc2ccccc2SC)on1	.	8	.	.	.	.
COc1ccc2[nH]cc(CCNC(=S)NCCc3ccccc3)c2c1	.	.	.	.	.	.
COc1ccc(CN2CCNC(=O)C2CC(=O)N(C)CCC2CCOCC2)c(OC)c1 (stereo not drawn)	.	.	.	.	.	.
O=C(NN1C(=O)C2C3C=CC(C3)C2C1=O)c1cccc(Cl)c1 (stereo not drawn)	.	.	.	.	.	.
CC1=C(CC(=O)c2ccc(Cl)cc2)C(=O)c2ccccc2C1=O	.	.	-6.7	.	.	.
NC(=O)c1cccnc1Nc1cccc([N+](=O)[O-])c1	9.4	.	.	.	.	.
Cc1ccccc1OCC(=O)N1CCc2ccccc2C1	.	.	.	.	.	.
Cc1ccc(C)c(NC(=O)C2CCCN(S(=O)(=O)c3c(C)noc3/C=C/N(C)C)C2)c1 (stereo not drawn)	.	.	.	.	.	.
CCOC(=O)c1c(NC(=O)CSc2nnnn2CC)sc(C)c1C	.	.	-7.7	.	.	.
CCOC(=O)CNC(=O)N1CCc2ccc(NC(=O)c3ccccc3Cl)cc2C1	.	.	.	.	.	.
Cc1ccc(-c2nc3ccccc3c(=O)n2O)cc1	7.7	.	.	.	.	.
OCCNCc1ccc(OCc2ccc(Cl)cc2Cl)cc1	.	.	.	.	.	-7.5
CC(=O)NC(c1ccccc1)c1nc2ccccc2[nH]1 (stereo not drawn)	.	.	.	-11	.	.
COc1ccc(OC(C)C(=O)N2CCOCC2)cc1 (stereo not drawn)	.	.	.	.	.	.
Cc1cccc(N2CCN(C(=O)c3ccc4nccnc4c3)CC2C)c1 (stereo not drawn)	/	/	/	-9.5	/	/
COc1ccc(C2C(C(C)=O)=C(C)N=c3s/c(=C\c4cc(C)n(C)c4C)c(=O)n32)c(OC)c1 (stereo not drawn)	.	9	.	.	.	.
